Data set [1] relates to human endothelial HMEC-1 cells. The data set can be described thus: Protection of human endothelial cells from acrolein toxicity / cell death. It is filed as cell-based.
Data set [2] has as its system TrxR. The data set can be described thus: TrxR specific activity in normal human bronchial epithelial cells. The data set is classed as cell-based. To be noted: BEAS-2B cells, 2.5 μM acrolein, 30 min. The gist of the method: (§1)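 BEAS-2B normal human bronchial epithelial cells exposed to acrolein for 30 min, with vehicle-alone cultures as controls. Specific activity of TrxR, glutathione reductase (GSSG-R) and GAPDH determined by enzymatic assay. Significance (P < 0.01) judged against vehicle-treated cells.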

The target of data set [3] is glutathione reductase (GSSG-R) (Homo sapiens, UniProt P00390). The data set can be described thus: Glutathione reductase specific activity in BEAS-2B cells. The data set is classed as cell-based. Particulars: bronchial cells (BEAS-2B), 30 min. Summed up:
as §1

In data set [4] the target is glyceraldehyde-3-phosphate dehydrogenase (GAPDH) (Homo sapiens, UniProt P04406). The data set can be described thus: GAPDH specific activity in BEAS-2B cells. The data set is classed as cell-based. To be noted: 30 min acrolein. Summed up: as §1
Data set [5] relates to GSH. The data set can be described thus: GSH levels in human endothelial cells. To be noted: HMEC-1 cells, acrolein 30 min, recovery 1 or 2 h. The data set is classed as cell-based.
Another data set has as its target ASK1 bound to Trx1 (Homo sapiens, UniProt P10599). In words: Immunoprecipitation of ASK1 bound to Trx1 in HMEC-1 cells. The data set is classed as cell-based. Particulars: acrolein 30 min.
Another data set concerns p38. The data set can be described thus: p38 phosphorylation western blot in HMEC-1 cells. It is filed as cell-based, human. The gist of the method: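 HMEC-1 cells treated with acrolein, with anisomycin (200 ng/ml) as a known activator and untreated cells as controls. Western blots probed with anti-phospho-p38 (Thr180/Tyr182) and anti-p38α for total p38α. 3–5 independent treatments per condition, compared against untreated control.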
(Immunoblotting shows a protein as a band on a membrane.)

The subject of the next data set is JNK. The data set can be described thus: JNK phosphorylation western blot in HMEC-1 cells. The data set is classed as cell-based, human. Summed up:
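HMEC-1 endothelial cells given acrolein; anisomycin at 200 ng/ml served as positive activator, and untreated cells as reference. Immunoblots probed for phospho-JNK (Thr183/Tyr185) and with anti-pan-JNK for total JNK. n = 3–5 independent treatments for each condition.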

Data set [6] concerns TrxR. To be noted: A549 cells, cited from earlier work.
For data set [7], the system named is TrxR. To be noted: 25 μM acrolein for 30 min, human umbilical vein endothelial cells; cited from earlier work.
In data set [8] the test system is TrxR. To be noted: BEAS-2B cells, cited from earlier work.
The next data set deals with Purified TrxR. To be noted: 1 μM acrolein; cited from earlier work.
Another data set has as its system glutathione reductase. Particulars: 25 μM acrolein, 30 min, human umbilical vein endothelial cells; cited from earlier work.
Another data set deals with glutathione peroxidase. To be noted: 25 μM acrolein, 30 min, human umbilical vein endothelial cells; cited from earlier work.
For another data set, the system named is superoxide dismutase. To be noted: 25 μM acrolein, 30 min, human umbilical vein endothelial cells; cited from earlier work.
The next data set has as its system catalase. Particulars: 25 μM acrolein, 30 min, human umbilical vein endothelial cells; cited from earlier work.
The next data set concerns Human endothelial cells. To be noted: 30 min; cited from earlier work.
For data set [9] the following is noted: depending on the cell type; cited from earlier work.
The next data set relates to Trx. Particulars: cited from earlier work.
In the next data set the test system is Trx1. To be noted: cited from earlier work.
A further data set has as its system Trx2. To be noted: cited from earlier work.
The next data set relates to Prx1. To be noted: acrolein-treated human bronchial cells; cited from earlier work.
The subject of a further data set is Prx3. To be noted: acrolein-treated human bronchial cells; cited from earlier work.
The next data set has as its system AP-1. To be noted: A549 cells, reporter construct; cited from earlier work.
The test system of data set [10] is NF-κB. Particulars: A549 cells; cited from earlier work.
Data set [11] concerns NF-κB. To be noted: bovine endothelial cells; cited from earlier work.
The subject of data set [12] is GSH. To be noted: human endothelial cells, pretreatment; cited from earlier work.
For data set [13], the system named is human endothelial HMEC-1 cells. To be noted: 12.5 μM acrolein; cited from earlier work.
For data set [14], the system named is TrxR. To be noted: 50 μM 4-HNE for 6 hr, HeLa cells; cited from earlier work.
For data set [15] the following is noted: cited from earlier work.
In data set [16] the test system is NF-κB. Particulars: cited from earlier work.
The mark [17] stands for this setting: 5 μM acrolein, human endothelial and bronchial epithelial cells.
Setting [18] is: human endothelial cells, limited experiments.

“Also recorded” adds a separate entry of the source. Where two headings read alike, the source gives them in different places.

Chain of glutathione reductase (GSSG-R) (P00390 44-522): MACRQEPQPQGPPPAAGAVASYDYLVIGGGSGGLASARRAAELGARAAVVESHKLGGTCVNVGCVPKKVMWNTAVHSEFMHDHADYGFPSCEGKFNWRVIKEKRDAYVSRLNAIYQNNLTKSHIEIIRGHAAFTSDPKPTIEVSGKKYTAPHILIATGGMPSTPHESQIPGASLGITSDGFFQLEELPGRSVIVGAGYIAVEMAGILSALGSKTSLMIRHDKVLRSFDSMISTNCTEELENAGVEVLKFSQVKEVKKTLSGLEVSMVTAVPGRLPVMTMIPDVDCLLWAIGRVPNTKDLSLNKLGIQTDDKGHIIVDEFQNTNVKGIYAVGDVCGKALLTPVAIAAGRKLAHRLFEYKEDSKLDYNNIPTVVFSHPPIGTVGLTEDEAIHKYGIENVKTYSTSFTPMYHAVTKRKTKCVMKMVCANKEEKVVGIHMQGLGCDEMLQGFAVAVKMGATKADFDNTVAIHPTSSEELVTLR
Chain of glyceraldehyde-3-phosphate dehydrogenase (GAPDH) (P04406 whole entry): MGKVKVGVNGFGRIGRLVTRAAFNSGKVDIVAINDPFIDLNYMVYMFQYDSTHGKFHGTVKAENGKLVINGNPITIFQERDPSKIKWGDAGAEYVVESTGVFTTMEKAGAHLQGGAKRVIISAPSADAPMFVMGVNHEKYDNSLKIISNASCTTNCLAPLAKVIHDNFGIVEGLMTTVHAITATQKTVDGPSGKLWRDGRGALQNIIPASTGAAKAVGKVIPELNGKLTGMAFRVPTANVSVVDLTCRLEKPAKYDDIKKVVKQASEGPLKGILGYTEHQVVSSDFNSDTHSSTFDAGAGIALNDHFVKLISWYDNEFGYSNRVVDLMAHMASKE
Chain of ASK1 bound to Trx1 (P10599 2-105 limits assumed): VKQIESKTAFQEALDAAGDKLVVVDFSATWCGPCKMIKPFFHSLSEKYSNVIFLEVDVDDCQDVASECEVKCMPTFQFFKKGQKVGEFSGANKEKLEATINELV

Consider `Oc1c2ccccc2c2c3c(cccc13)N=N2` [SP600125], for which, in [1] (human endothelial HMEC-1 cells, inhibitor alone), the “effect on cell death by itself” value is listed as “increases cell death”.

Regarding `C=CC=O` [acrolein, Prop-2-enal], in the data set with TrxR [2], the “effect on TrxR activity (Fig. 2)” value was “markedly inhibits”. Also, the “inhibition of glutathione reductase activity (Fig. 2)” value in [3] (12.5 μM acrolein) is “ca. 40%”. The “effect on glutathione reductase activity (Fig. 2)” value in data set [3] (2.5 or 5 μM acrolein) was “not inhibited”. Also, the “effect on cellular activity of glyceraldehyde phosphate dehydrogenase (Fig. 2)” value in [4] is recorded as “not significantly affected”. Moreover, the “recovery of GSH levels once acrolein is removed (Fig. 3)” value with GSH [5] was “recover quickly”. Moreover, the “ASK1 bound to Trx1 (IP, Fig. 4)” value on ASK1 bound to Trx1 is “causes dissociation of ASK1 from Trx1”. Besides, the “phosphorylation of p38 (Fig. 5)” value in the data set with p38 is recorded as “causes phosphorylation of p38”. For the same compound, the “phosphorylation of JNK (Fig. 6)” value in the data set with JNK was “causes phosphorylation of JNK”. Besides, the “inhibition of TrxR activity” value with TrxR [6] (50-75 μM acrolein for 30 min) was “ca. 65%”; with TrxR [7], 88%. In addition, the “TrxR activity recovered after acrolein removal” value with TrxR [6] (2-4 hr after acrolein removal) is 70-100%. Also, in the data set on TrxR [8] (1 μM acrolein), the “effect on TrxR activity at 1 μM” value is “significant inhibition”. The “recovery of TrxR activity after acrolein removal” value with TrxR [8] (4 hr after acrolein removal) is “does not recover”. Further, in the data set on TrxR [8], the “acrolein concentration that strongly inhibits TrxR activity” value is at least 2.5 µM. In addition, the “irreversible inhibition of purified TrxR” value in the data set with Purified TrxR was 80%. For the same compound, the “effect on glutathione reductase” value in the data set with glutathione reductase is given as “not inhibited; also recorded: unaffected”. Besides, the “effect on glutathione peroxidase” value with glutathione peroxidase is reported as “not inhibited; also recorded: unaffected”. The “effect on superoxide dismutase” value in the data set with superoxide dismutase is given as “not inhibited; also recorded: unaffected”. The effect on catalase entry with catalase is reported as “not inhibited”. Also, the cytotoxic concentration with Human endothelial cells was at least 5 µM. For the same compound, in data set [9], the “toxicity relative to formaldehyde” value is given as 10-200 times. For the same compound, in the data set on Trx (A549 cancer cells), the “concentration for maximal inhibition of Trx activity” value was at least 15 µM. The “recovery of Trx activity after acrolein removal” value in the data set on Trx (A549 cells, 4 hr after acrolein removed) is reported as “partial recovery”. Also, the “effect on reduced form of Trx1 (redox blot)” value in the data set on Trx1 (setting [17]) was “eliminate the reduced forms”. For the same compound, in the data set on Trx1 (human endothelial cells, 4-hr acrolein-free period), the “recovery of Trx1 redox state after acrolein removal” value is “modest recovery”. The “effect on reduced form of Trx2 (redox blot)” value with Trx2 (setting [17]) is “eliminate the reduced forms”. Also, in the data set with Trx2 (setting [18]), the “redox recovery of Trx2 after acrolein removal” value is recorded as “not observed”. Besides, the “oxidation of Prx1 to dimers” value in the data set with Prx1 is “near complete oxidation”. The “oxidation of Prx3 to dimers” value in the data set on Prx3 is given as “near complete oxidation”. In addition, in the data set with AP-1, the “effect on AP-1 DNA binding and activity” value was “decreases AP-1 binding to DNA and AP-1 activity”. Also, the “effect on NF-κB binding and activity” value with NF-κB [10] is “blocks both the binding and activity of NF-κB”. In addition, the “effect on NF-κB DNA binding” value with NF-κB [11] is “blocks NF-κB DNA binding”.

Consider `CCOC(=O)CNC(=O)[C@H](CS)NC(=O)CC[C@H](N)C(=O)O` [GSH-monoethyl ester], for which the “increase in GSH levels” value in the data set on GSH [12] is 64%. For the same compound, the “protection of cells from acrolein” value in [13] was “only a minor protection”.

On to `CCCCCC(O)/C=C/C=O` (stereo not drawn) [4-HNE, 4-hydroxynonenal], for which the “inhibition of TrxR activity” value in the data set on TrxR [14] is reported as “ca. 60%”.

Regarding `N[C@@H](CCC(=O)N[C@@H](CS)C(=O)NCC(=O)O)C(=O)O` [GSH, reduced glutathione], the pKa of thiol in data set [15] is reported as 8.8.

Take `O=C/C=C/c1ccccc1` [Cinnamaldehyde]: the “effect on NF-κB activity” value in the data set with NF-κB [16] is given as “blocks NF-κB activity”.

In the case of `C[S+]([O-])c1ccc(-c2nc(-c3ccncc3)c(-c3ccc(F)cc3)[nH]2)cc1` (stereo not drawn) [SB203580], the “protection from acrolein toxicity (Fig. 7)” value in data set [1] (HMEC-1 cells, SB203580 10 μM 2 hr pretreatment, 5 and 12.5 μM acrolein 30 min, 14 hr in fresh medium) is reported as “decreases acrolein toxicity; also recorded: protects”.

In the case of `CC(=O)N[C@@H](CS)C(=O)O` [NAC, N-acetylcysteine, reference compound], the “protection of Trx1 redox state from acrolein” value with Trx1 (human endothelial cells, 2 hr pretreatment) is recorded as “partially protects”. In addition, the “protection of Trx2 from acrolein” value in the data set on Trx2 (setting [18]) was “did not protect”. The “increase in GSH levels” value in the data set on GSH [12] is 31%.

The record behind these values is article PMC3517082 (Molecular nutrition & food research, 2011).
